Results taken from article PMC11318567 (Computational and Structural Biotechnology Journal, 2024).
Entries after “also recorded” stand apart in the source; their conditions may differ.

Tests used:
human topo IIβ = human topo IIβ (Homo sapiens, UniProt Q02880); assay: Human topo IIβ-mediated decatenation assay; format: biochemical
human topo IIα [1] = molecular target: T1, human topo IIα (Homo sapiens, UniProt P11388); assay: Human topoisomerase IIα-mediated relaxation assay; format: biochemical
T1 sequence (P11388 whole entry): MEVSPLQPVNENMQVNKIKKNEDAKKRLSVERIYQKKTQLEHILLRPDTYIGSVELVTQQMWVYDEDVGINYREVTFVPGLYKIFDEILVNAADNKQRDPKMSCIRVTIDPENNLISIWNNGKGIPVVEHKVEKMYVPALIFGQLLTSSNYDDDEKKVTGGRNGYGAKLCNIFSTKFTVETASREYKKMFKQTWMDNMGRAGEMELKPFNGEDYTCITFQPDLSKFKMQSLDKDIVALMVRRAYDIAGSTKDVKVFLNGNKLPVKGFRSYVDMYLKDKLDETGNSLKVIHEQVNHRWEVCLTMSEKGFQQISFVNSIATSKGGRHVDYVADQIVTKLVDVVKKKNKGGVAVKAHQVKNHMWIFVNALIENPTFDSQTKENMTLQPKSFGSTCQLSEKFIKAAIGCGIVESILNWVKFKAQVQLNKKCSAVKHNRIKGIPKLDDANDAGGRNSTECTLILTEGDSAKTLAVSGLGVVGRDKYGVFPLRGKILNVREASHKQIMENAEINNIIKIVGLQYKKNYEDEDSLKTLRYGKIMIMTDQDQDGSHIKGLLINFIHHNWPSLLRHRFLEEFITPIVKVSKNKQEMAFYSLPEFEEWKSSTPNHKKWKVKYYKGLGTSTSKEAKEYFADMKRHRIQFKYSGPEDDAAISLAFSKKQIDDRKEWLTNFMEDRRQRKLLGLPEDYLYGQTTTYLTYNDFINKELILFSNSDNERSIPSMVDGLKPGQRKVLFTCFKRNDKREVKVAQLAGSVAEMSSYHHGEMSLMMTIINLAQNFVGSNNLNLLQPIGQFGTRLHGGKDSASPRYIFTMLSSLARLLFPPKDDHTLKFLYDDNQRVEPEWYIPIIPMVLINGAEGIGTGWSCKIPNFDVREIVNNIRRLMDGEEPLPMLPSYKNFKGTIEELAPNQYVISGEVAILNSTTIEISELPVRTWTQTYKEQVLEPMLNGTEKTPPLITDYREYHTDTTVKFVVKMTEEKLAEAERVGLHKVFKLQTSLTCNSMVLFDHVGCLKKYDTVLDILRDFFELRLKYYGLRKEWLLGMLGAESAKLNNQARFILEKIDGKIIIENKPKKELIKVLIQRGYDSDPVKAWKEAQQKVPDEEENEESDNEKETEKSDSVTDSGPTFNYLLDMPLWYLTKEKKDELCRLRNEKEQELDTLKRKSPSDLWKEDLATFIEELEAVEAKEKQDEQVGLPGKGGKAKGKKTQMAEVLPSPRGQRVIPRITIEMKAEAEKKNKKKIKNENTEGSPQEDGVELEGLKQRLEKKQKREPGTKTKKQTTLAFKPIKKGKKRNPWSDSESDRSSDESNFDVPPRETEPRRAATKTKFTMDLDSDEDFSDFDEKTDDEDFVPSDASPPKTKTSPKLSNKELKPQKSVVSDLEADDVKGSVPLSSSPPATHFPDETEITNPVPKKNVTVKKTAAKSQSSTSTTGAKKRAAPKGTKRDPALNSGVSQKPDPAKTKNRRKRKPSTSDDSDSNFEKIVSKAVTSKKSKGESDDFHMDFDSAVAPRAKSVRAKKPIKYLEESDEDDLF

human topo IIα [2] = molecular target: T1, human topo IIα; assay: Human topoisomerase IIα-mediated cleavage assay; format: biochemical; details: 7.8-125 μM
wheatgerm topo I = assay: Wheatgerm topo I unwinding assay; format: biochemical, wheat germ; details: 7.8, 15.6, 31.25, 125 μM
Procedure, shortened: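 Wheat germ topo I plasmid unwinding run in duplicate at 7.8, 15.6, 31.25 and 125 µM test compound, with the intercalator m-AMSA as positive control.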

[3] = molecular target: ATPase domain of topo IIα (Homo sapiens, UniProt P11388); assay: 1H STD NMR experiments; format: binding; details: protein:ligand ratio 1:100
Sequence of ATPase domain of topo IIα (P11388 1-453 limits assumed): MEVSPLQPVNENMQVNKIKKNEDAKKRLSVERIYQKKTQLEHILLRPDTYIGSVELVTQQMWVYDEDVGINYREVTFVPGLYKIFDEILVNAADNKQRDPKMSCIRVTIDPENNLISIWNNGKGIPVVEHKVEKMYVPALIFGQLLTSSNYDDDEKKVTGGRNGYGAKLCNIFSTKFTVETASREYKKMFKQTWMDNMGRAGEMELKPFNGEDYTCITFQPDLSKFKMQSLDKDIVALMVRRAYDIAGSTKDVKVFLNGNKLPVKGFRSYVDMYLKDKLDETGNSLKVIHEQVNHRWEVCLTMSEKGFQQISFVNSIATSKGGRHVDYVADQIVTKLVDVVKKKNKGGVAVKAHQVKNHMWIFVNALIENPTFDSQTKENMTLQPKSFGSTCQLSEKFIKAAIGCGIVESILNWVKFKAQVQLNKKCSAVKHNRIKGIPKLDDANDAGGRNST
Procedure, shortened: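 Runs were at 600 MHz, 25 °C, with a 100 ms T₁ρ filter. On-resonance saturation was at −0.727 ppm and off-resonance at 30 ppm. Saturation was 0.5 or 1 s depending on compound, with relaxation delay 4 or 1.5 s. Epitope maps come from STD amplification factors.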

[4] = tested on: NCI-60 human cancer cell lines; assay: NCI-60 screening, whole panel; format: cell-based; details: 10 µM
human topo IIα [5] = molecular target: T1, human topo IIα; assay: Human topo IIα-mediated decatenation assay; format: biochemical; details: for IC50, topo IIα-mediated decatenation assay: average of two replicates
human topo IIα [6] = molecular target: T1, human topo IIα; assay: Human topo IIα competitive cleavage assay; format: biochemical; details: in the presence of 50 μM etoposide
human topo II = human topo II (Homo sapiens, UniProt P11388); assay: Competitive ATPase assay; format: biochemical; details: IC50 versus ATP concentration
Sequence of human topo II (P11388 whole entry): as the sequence (P11388 whole entry) above
Procedure, shortened: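 NADH-coupled ATPase (pyruvate kinase/lactate dehydrogenase, phosphoenolpyruvate) with human topo II at 14 nM final and linear pBR322. Buffer was 20 mM Tris-HCl, 5 mM Mg acetate, 125 mM K acetate, 2 mM DTT, pH 7.9. Compound in DMSO went in before enzyme, then a 10–15 min OD340 pre-run. ATP was added at varying concentrations and OD340 followed for up to 30 min at 37 °C, in duplicate. Hydrolysis rates vs ATP gave IC50 at each ATP level.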

[7] = Solubility as observed during preparation for assays; format: physicochemical
U251 = assay: NCI-60 screening; format: cell-based; details: Homo sapiens, U-251, read-out: inhibition of cell growth
SK-MEL-5 = assay: NCI-60 screening; format: cell-based; details: Homo sapiens, SK-MEL-5, read-out: inhibition of cell growth

Sequence of human topo IIβ (Q02880 whole entry): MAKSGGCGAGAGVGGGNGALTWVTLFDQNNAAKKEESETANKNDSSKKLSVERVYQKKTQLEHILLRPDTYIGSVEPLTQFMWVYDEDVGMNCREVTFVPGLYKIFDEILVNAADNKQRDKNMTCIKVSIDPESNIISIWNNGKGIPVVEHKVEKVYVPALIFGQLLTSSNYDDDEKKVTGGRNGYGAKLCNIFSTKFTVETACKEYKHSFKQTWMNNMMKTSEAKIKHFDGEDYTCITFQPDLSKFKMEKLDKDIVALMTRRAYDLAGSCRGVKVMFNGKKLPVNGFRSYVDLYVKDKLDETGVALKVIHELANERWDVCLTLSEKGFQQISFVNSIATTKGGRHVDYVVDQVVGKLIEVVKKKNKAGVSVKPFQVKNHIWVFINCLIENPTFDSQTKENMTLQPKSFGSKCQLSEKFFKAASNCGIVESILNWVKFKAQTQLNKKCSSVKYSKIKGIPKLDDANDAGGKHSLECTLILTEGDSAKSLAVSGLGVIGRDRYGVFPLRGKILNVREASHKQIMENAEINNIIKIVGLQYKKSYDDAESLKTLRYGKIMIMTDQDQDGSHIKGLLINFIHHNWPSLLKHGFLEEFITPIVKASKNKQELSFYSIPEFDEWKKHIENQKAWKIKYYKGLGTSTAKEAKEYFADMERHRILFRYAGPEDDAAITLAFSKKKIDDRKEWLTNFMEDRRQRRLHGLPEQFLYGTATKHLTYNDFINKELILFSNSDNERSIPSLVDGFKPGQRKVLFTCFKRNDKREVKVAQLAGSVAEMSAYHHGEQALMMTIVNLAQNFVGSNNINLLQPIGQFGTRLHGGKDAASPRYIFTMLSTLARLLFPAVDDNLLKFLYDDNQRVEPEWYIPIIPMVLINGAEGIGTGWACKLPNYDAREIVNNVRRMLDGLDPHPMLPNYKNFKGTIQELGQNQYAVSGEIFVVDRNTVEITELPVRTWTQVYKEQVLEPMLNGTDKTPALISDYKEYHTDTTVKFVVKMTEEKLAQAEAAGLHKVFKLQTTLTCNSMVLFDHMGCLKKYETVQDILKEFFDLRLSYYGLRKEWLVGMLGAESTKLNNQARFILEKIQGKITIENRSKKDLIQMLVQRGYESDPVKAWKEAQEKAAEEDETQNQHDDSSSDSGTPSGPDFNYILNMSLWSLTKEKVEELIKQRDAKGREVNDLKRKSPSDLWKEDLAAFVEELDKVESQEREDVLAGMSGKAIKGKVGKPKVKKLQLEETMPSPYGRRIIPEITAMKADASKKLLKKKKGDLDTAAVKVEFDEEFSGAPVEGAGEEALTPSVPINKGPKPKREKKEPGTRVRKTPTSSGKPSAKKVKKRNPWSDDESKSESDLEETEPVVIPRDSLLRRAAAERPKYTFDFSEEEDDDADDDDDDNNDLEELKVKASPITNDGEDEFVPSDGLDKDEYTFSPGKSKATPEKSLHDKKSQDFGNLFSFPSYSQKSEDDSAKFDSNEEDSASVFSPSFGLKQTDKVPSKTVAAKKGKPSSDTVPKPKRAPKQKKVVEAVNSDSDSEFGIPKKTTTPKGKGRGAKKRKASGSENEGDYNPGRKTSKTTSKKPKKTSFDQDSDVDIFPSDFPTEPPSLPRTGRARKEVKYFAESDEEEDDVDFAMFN

SMILES	IC50 (human topo IIβ)	IC50 (human topo IIα [1])	linear plasmid in the cleavage assay (in words) (human topo IIα [2])	unwinding / intercalation (in words) (wheatgerm topo I)	interaction with the ATPase domain of topo IIα by STD NMR (in words) [3]	cytotoxic activity in NCI-60 (in words) [4]	solubility (in words) [7]	further results
Cc1nc(CSc2nc(SCc3ccc(C(C)C)cc3)nc(=O)[nH]2)cs1 [Compound 37, 4-((4-Isopropylbenzyl)thio)−6-(((2-methylthiazol-4-yl)methyl)thio)−1,3,5-triazin-2(1H)-one]	16 ± 39 µM	108 ± 3.8 µM	only a very weak increase in the linear plasmid at the highest concentration of 125 μM	inhibitors rather than intercalators	confirmed its interaction with the ATPase domain	did not exhibit cytotoxic activity		
O=c1nc(SCc2cc(F)cc(C(F)(F)F)c2)nc(SCc2ccc3nc(Cl)ccc3c2)[nH]1 [Compound 30, 6-(((2-Chloroquinolin-6-yl)methyl)thio)−4-((3-fluoro-5-(trifluoromethyl)benzyl)thio)−1,3,5-triazin-2(1H)-one]	10.6 ± 28.8 µM		only a very weak increase in the linear plasmid at the highest concentration of 125 μM	inhibitors rather than intercalators	confirmed the interaction		more soluble compared to the previous series; also recorded: more soluble compared to the benzyl-substituted analogues	IC50 (human topo IIα [5]): 12 ± 4.8 µM; linear product in the competitive cleavage assay (in words) (human topo IIα [6]): decreased the amount of linear product of the etoposide-topo IIα complex; mode of inhibition with respect to ATP (in words) (human topo II): ATP-competitive inhibition
O=c1nc(SCc2ccc(C(F)(F)F)cc2)nc(SCc2csc3ccc(Cl)cc23)[nH]1 [Compound 33, 6-(((5-Chlorobenzo[b]thiophen-3-yl)methyl)thio)−4-((4-(trifluoromethyl)benzyl)thio)−1,3,5-triazin-2(1H)-one]		7.7 ± 8.5 µM						IC50, topo IIα-mediated decatenation assay (human topo IIα [5]): single-digit micromolar range
O=c1nc(SCc2ccc(C(F)(F)F)cc2)nc(SCc2ccc3sccc3c2)[nH]1 [Compound 25, 6-((Benzo[b]thiophen-5-ylmethyl)thio)−4-((4-(trifluoromethyl)benzyl)thio)−1,3,5-triazin-2(1H)-one]						more diverse and potent cytotoxic effects		inhibition at 10 µM (U251): 80%; inhibition at 10 µM (SK-MEL-5): 89.5%
COc1cc(NS(C)(=O)=O)ccc1Nc1c2ccccc2nc2ccccc12 [mAMSA, reference compound]				showed intercalator-mediated effects at all 4 concentrations				
O=c1nc(SCc2cc(F)cc(C(F)(F)F)c2)nc(SCc2ccc3nc(OCCN4CCOCC4)ccc3c2)[nH]1 [Compound 31, 4-((3-Fluoro-5-(trifluoromethyl)benzyl)thio)−6-(((2-(2-morpholinoethoxy)quinolin-6-yl)methyl)thio)−1,3,5-triazin-2(1H)-one]			no linear plasmid up to the measured concentration of 125 μM		confirmed the interaction		more soluble compared to the previous series	IC50 (human topo IIα [5]): 18.5 ± 5.9 µM
COc1cc([C@@H]2c3cc4c(cc3[C@@H](O[C@@H]3O[C@@H]5CO[C@@H](C)O[C@H]5[C@H](O)[C@H]3O)[C@H]3COC(=O)[C@H]23)OCO4)cc(OC)c1O [Etoposide, etoposide, reference compound]				showed no signs of unfolding				
O=c1nc(SCc2cc(F)cc(C(F)(F)F)c2)nc(SCc2csc3ccc(Cl)cc23)[nH]1 [Compound 32, 6-(((5-Chlorobenzo[b]thiophen-3-yl)methyl)thio)−4-((3-fluoro-5-(trifluoromethyl)benzyl)thio)−1,3,5-triazin-2(1H)-one]	8.3 ± 2.5 µM	8.7 ± 7.3 µM	higher even at lower concentrations					IC50, topo IIα-mediated decatenation assay (human topo IIα [5]): single-digit micromolar range
CC(C)c1ccc(CSc2nc(SCc3ccc4sccc4c3)[nH]c(=O)n2)cc1 [Compound 26, 6-((Benzo[b]thiophen-5-ylmethyl)thio)−4-((4-isopropylbenzyl)thio)−1,3,5-triazin-2(1H)-one]						much lower compared to 24 and 25		
O=c1nc(SCc2cc(F)cc(C(F)(F)F)c2)nc(SCc2cccc(C(F)(F)F)c2)[nH]1 [Compound 34, 4-((3-Fluoro-5-(trifluoromethyl)benzyl)thio)− 6-((3-(trifluoromethyl)benzyl)thio)− 1,3,5-triazin-2(1 H)-one]						did not exhibit cytotoxic activity	less soluble	
